The record followed here is ChEMBL document CHEMBL1132286, “Design, synthesis, and dopamine receptor modulating activity of spiro bicyclic peptidomimetics of L-prolyl-L-leucyl-glycinamide” (J Med Chem, 1999).

In assay [1] the target is T1, D(2) dopamine receptor (Homo sapiens, UniProt P14416). In words: Ratio of the high affinity state over low affinity state of dopamine D2 receptor in the presence of Gpp(NH)p. (pretreatment with 100 nM of compound). In short, it runs like this: (§1)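 D2 receptor binding: [3H]spiroperidol displaced by the agonist N-propylnorapomorphine, run without or with Gpp(NH)p (100 μM). The assay was done either with 100 nM test-compound pretreatment or untreated as its control. High- and low-affinity dissociation constants (KH, KL) and receptor fractions (RH, RL, RH/RL) are reported. Values are mean ± SEM of 3–4 separate experiments, each done in duplicate or triplicate.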
T1 sequence (P14416 whole entry): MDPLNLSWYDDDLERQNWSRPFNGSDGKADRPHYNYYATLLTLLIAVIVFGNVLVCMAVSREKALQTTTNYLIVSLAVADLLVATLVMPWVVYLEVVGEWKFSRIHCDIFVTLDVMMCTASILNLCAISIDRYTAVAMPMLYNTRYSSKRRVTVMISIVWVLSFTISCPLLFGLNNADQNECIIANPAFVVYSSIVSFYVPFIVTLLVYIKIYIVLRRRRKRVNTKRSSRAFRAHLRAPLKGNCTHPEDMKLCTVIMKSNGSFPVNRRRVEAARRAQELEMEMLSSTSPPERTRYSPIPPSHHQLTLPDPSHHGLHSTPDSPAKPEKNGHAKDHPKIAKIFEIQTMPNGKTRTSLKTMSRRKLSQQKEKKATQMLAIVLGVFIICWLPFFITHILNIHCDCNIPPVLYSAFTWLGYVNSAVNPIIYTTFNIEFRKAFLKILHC

The target of assay [2] is T1, D(2) dopamine receptor. Briefly: Percent of Dopamine receptor D2 in high affinity state for the compound in absence of Gpp(NH)p (pretreatment with 100 nM of compound). In short, it runs like this: as §1
The target of assay [3] is T1, D(2) dopamine receptor. In words: Inhibitor constant of compound for low affinity component of [3H]spiroperidol/N-propylnorapomorphine binding to Dopamine receptor D2 in absence of Gpp(NH)p. In short, it runs like this:
as §1

Assay [4] addresses T1, D(2) dopamine receptor. In words: Percent of Dopamine receptor D2 in low affinity state for the compound in absence of Gpp(NH)p. In short, it runs like this:
as §1

In assay [5] the target is T1, D(2) dopamine receptor. In words: Percent of Dopamine receptor D2 in low affinity state for the compound in presence of Gpp(NH)p (pretreatment with 100 nM of compound). A digest of the protocol: as §1
For assay [6], the target named is T1, D(2) dopamine receptor. Briefly: Inhibitor constant of compound for high affinity component of [3H]spiroperidol/N-propylnorapomorphine binding to Dopamine receptor D2 in absence of Gpp(NH)p (pretreatment with 100 nM of compound). A digest of the protocol: as §1
The subject of assay [7] is Rattus norvegicus. In words: Percent increase in apomorphine induced rotational behavior in the 6-hydroxydopamine lesioned rat model of hemiparkinsonism by 0.01 mg/Kg of compound given intraperitoneally. Type of assay: functional. A digest of the protocol: (§2)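 Rats with a unilateral 6-hydroxydopamine lesion of the substantia nigra received the test compound ip (0.00001–1 mg/kg) together with apomorphine (0.25 mg/kg, ip), n = 4. Contralateral rotations were counted over 10 min and expressed as percent change from the control rotational response, mean ± SEM.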

The target in assay [8] is T1, D(2) dopamine receptor. Briefly: Percent of Dopamine receptor D2 in high affinity state for the compound in presence of Gpp(NH)p (pretreatment with 100 nM of compound). A digest of the protocol:
as §1

The target of assay [9] is T1, D(2) dopamine receptor. Briefly: Ratio of the high affinity state over low affinity state of dopamine D2 receptor in the absence of Gpp(NH)p. (pretreatment with 100 nM of compound). In short, it runs like this:
as §1

The target of assay [10] is T1, D(2) dopamine receptor. In words: Inhibitor constant of compound for high affinity component of [3H]spiroperidol/N-propylnorapomorphine binding to Dopamine receptor D2 in presence of Gpp(NH)p. A digest of the protocol: as §1
For assay [11], the target named is T1, D(2) dopamine receptor. Briefly: Inhibitor constant of compound for low affinity component of [3H]spiroperidol/N-propylnorapomorphine binding to Dopamine receptor D2 in absence of Gpp(NH)p (pretreatment with 100 nM of compound). In short, it runs like this: as §1
The target in assay [12] is T1, D(2) dopamine receptor. Briefly: Inhibitor constant of compound for low affinity component of [3H]spiroperidol/N-propylnorapomorphine binding to Dopamine receptor D2 in presence of Gpp(NH)p. A digest of the protocol: as §1
For assay [13], the target named is T1, D(2) dopamine receptor. Briefly: Percent of Dopamine receptor D2 in high affinity state for the compound in absence of Gpp(NH)p. A digest of the protocol: as §1
Assay [14] has as its target T1, D(2) dopamine receptor. Briefly: Ratio of the high affinity state over low affinity state of dopamine D2 receptor in the presence of Gpp(NH)p. In short, it runs like this: as §1
For assay [15], the target named is T1, D(2) dopamine receptor. Briefly: Percent of Dopamine receptor D2 in low affinity state for the compound in presence of Gpp(NH)p. A digest of the protocol: as §1
Assay [16] addresses T1, D(2) dopamine receptor. Briefly: Percent of Dopamine receptor D2 in high affinity state for the compound in presence of Gpp(NH)p. A digest of the protocol:
as §1

The target in assay [17] is T1, D(2) dopamine receptor. In words: Percent of Dopamine receptor D2 in low affinity state for the compound in absence of Gpp(NH)p (pretreatment with 100 nM of compound). In short, it runs like this: as §1
Assay [18] has as its target T1, D(2) dopamine receptor. Briefly: Inhibitor constant of compound for high affinity component of [3H]spiroperidol/N-propylnorapomorphine binding to Dopamine receptor D2 in absence of Gpp(NH)p. A digest of the protocol:
as §1

The target in assay [19] is T1, D(2) dopamine receptor. Briefly: Ratio of the high affinity state over low affinity state of dopamine D2 receptor in the absence of Gpp(NH)p. A digest of the protocol: as §1
In assay [20] the target is T1, D(2) dopamine receptor. Briefly: Inhibitor constant of compound for high affinity component of [3H]spiroperidol/N-propylnorapomorphine binding to Dopamine receptor D2 in presence of Gpp(NH)p (pretreatment with 100 nM of compound). In short, it runs like this: as §1
The subject of assay [21] is Rattus norvegicus. In words: Percent increase in apomorphine induced rotational behavior in the 6-hydroxydopamine lesioned rat model of hemiparkinsonism by 0.001 mg/Kg of compound given intraperitoneally. In kind it is functional. A digest of the protocol: as §2

pKi: −log10 of the molar value. “And” between values parts separate entries of the source, which are not always exact repeats. Equal values may be shown once. Peptide text beside a SMILES is read from it.

The pKi is the Ki on a negative log10 scale, so that one unit is a factor of ten. For `NC(=O)C1CCS[C@@H]2C[C@]3(CCCN3C(=O)[C@@H]3CCCN3)C(=O)N12` (some centres undefined), the RH/RL was 1.12 on D(2) dopamine receptor [1], 1.77 on D(2) dopamine receptor [9], 0.17 at D(2) dopamine receptor [14] and 1.08 on D(2) dopamine receptor [19]. The RH on D(2) dopamine receptor [2] came out at 64%; on D(2) dopamine receptor [8], 53%; on D(2) dopamine receptor [13], 52%; on D(2) dopamine receptor [16] it was 15%. The pKi at D(2) dopamine receptor [3] is 6.71; at D(2) dopamine receptor [6], 10.51; on D(2) dopamine receptor [10] it was 9.91; on D(2) dopamine receptor [11], 6.77; on D(2) dopamine receptor [12], 6.61 and 6.69; at D(2) dopamine receptor [18], 10.15. The negative-log Ki (pKi) at D(2) dopamine receptor [20] is 10.19. Further, the RL on D(2) dopamine receptor [4] was determined as 48%; at D(2) dopamine receptor [5] it was 47%; at D(2) dopamine receptor [15], 85%; at D(2) dopamine receptor [17] it was 36%. Also, in the assay on Rattus norvegicus [7], the Activity is on record as 95%.

In the case of `CC(C)C[C@H](NC(=O)[C@@H]1CCCN1)C(=O)NCC(N)=O` (H-Pro-Leu-Gly-NH2), the RH/RL amounted to 0.44 on D(2) dopamine receptor [1], 1.48 at D(2) dopamine receptor [9], 0.23 at D(2) dopamine receptor [14] and 0.96 on D(2) dopamine receptor [19]. In addition, the RH on D(2) dopamine receptor [2] was 61%; at D(2) dopamine receptor [8], 32%; on D(2) dopamine receptor [13] it was 49%; at D(2) dopamine receptor [16] it was 19%. In addition, the pKi is 7.14 at D(2) dopamine receptor [3]; 10.40 on D(2) dopamine receptor [6]; 9.89 at D(2) dopamine receptor [10]; 7.22 at D(2) dopamine receptor [11]; 7.22 and 7.11 at D(2) dopamine receptor [12]; 10.05 at D(2) dopamine receptor [18]. Also, the pKi at D(2) dopamine receptor [20] is 10.22. For the same compound, the RL on D(2) dopamine receptor [4] stood at 51%; on D(2) dopamine receptor [5], 72%; at D(2) dopamine receptor [15] it was 82%; at D(2) dopamine receptor [17], 41%.

Consider `NC(=O)[C@H]1CS[C@@H]2CC[C@]3(CCCN3C(=O)[C@@H]3CCCN3)C(=O)N12`, for which the RH/RL on D(2) dopamine receptor [1] was found to be 1.22; on D(2) dopamine receptor [9], 2.12; at D(2) dopamine receptor [14], 0.2; at D(2) dopamine receptor [19] it was 1.13. The RH on D(2) dopamine receptor [2] is 68%; on D(2) dopamine receptor [8], 55%; on D(2) dopamine receptor [13], 53%; at D(2) dopamine receptor [16] it was 17%. Moreover, the pKi was 6.72 at D(2) dopamine receptor [3]; 10.30 on D(2) dopamine receptor [6]; 9.71 on D(2) dopamine receptor [10]; 6.73 on D(2) dopamine receptor [11]; 6.59 and 6.68 at D(2) dopamine receptor [12]; 10.17 on D(2) dopamine receptor [18]. The pKi at D(2) dopamine receptor [20] is 10.05. The RL was 47% on D(2) dopamine receptor [4], 45% at D(2) dopamine receptor [5], 83% on D(2) dopamine receptor [15] and 32% at D(2) dopamine receptor [17]. Also, in the assay on Rattus norvegicus [21], the Activity turned out to be 88%.
